Consider 21 molecules from ChEMBL document CHEMBL1154612, “Discovery and validation of a series of aryl sulfonamides as selective inhibitors of tissue-nonspecific alkaline phosphatase (TNAP)” (J Med Chem, 2009).

Converted amounts (≈) assume the structure as drawn.

Series [1] has as its target T1, Alkaline phosphatase, tissue-nonspecific isozyme (Homo sapiens, UniProt P05186).
T1 sequence (P05186 whole entry): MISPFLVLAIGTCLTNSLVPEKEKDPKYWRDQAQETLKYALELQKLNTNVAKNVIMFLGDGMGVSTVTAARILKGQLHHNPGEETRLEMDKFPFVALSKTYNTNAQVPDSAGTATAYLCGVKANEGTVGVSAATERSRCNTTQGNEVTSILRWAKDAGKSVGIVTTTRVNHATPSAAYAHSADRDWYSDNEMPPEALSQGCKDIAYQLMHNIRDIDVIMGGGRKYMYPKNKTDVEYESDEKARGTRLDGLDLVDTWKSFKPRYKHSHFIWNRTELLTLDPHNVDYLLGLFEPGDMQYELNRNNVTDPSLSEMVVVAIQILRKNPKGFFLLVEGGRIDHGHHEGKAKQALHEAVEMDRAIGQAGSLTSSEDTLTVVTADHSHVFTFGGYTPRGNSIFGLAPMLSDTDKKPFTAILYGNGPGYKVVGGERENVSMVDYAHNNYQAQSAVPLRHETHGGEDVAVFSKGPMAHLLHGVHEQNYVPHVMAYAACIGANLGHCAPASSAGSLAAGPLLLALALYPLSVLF
Kind of series: Inhibition of TNAP transfected in african green monkey COS1 cells by luminescent assay.

The nature of series [2]: Permeability by PAMPA assay. Format: ADME.
The nature of series [3]: Metabolic stability in rat liver microsomes after 30 mins. The following applies: read-out: Stability. Format: ADME, Microsome. In a few lines:
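Compounds incubated in triplicate with pooled rat liver microsomes plus NADPH at 37 °C for 30 min. Reported as percent remaining.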

The nature of series [4]: Metabolic stability in rat plasma after 30 mins. Format: ADME, cell-free. The following applies: read-out: Stability. Summed up:
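Compounds incubated in fresh rat plasma at 37 °C for 30 min. Reported as percent remaining.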

The nature of series [5]: Solubility at pH 7.4 by direct UV method. Type of series: physicochemical. The note with it: buffer. In a few lines: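 Direct UV kinetic solubility in aqueous buffer at pH 7.4, in duplicate. Samples held at room temperature for at least 18 h, then filtered to remove precipitate. UV absorbance (250-498 nm) compared with spectra of precipitation-free reference solutions.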

For series [6], the target named is T2, Ectonucleotide pyrophosphatase/phosphodiesterase family member 1 (Homo sapiens) (UniProt P22413).
T2 sequence (whole entry): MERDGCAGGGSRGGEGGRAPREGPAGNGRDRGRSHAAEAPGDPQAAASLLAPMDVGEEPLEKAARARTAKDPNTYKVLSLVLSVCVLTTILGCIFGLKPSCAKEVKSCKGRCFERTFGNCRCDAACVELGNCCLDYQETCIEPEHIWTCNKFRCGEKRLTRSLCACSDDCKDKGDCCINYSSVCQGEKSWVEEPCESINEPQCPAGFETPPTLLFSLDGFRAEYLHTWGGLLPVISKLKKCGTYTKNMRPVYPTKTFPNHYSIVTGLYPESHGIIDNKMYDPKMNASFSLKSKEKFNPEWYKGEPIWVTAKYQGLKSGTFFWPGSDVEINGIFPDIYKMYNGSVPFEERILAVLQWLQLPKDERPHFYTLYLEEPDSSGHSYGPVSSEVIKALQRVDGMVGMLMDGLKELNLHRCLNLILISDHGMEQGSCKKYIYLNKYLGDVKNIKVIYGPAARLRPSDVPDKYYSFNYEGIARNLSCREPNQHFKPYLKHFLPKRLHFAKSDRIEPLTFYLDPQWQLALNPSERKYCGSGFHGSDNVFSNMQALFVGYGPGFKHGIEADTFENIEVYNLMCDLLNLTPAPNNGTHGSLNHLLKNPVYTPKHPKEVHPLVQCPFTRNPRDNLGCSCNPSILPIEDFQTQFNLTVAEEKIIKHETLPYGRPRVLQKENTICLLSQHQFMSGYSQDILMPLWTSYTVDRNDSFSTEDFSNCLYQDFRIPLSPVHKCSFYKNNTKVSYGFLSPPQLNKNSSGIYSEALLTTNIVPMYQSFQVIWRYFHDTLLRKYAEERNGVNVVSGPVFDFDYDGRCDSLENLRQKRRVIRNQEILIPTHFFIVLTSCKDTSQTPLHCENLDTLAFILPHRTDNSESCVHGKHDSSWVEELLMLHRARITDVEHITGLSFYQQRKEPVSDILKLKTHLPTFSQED
Kind of series: Inhibition of NPP1. The following applies: concentration not given here. In a few lines: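 NPP1 activity with 5 mM pNP-TMP in 50 mM Tris pH 7.4 or 100 mM Tris pH 8.9 with 2 mM MgCl2 at 37 °C. Reaction started with enzyme and stopped with 1 M NaOH at set times. p-Nitrophenolate read at 410 nm, in triplicate, with no-enzyme controls. Inhibitor tested at 10 μM final.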

Series [7] deals with T3, Phosphoethanolamine/phosphocholine phosphatase (Homo sapiens) (UniProt Q8TCT1).
T3 sequence (whole entry): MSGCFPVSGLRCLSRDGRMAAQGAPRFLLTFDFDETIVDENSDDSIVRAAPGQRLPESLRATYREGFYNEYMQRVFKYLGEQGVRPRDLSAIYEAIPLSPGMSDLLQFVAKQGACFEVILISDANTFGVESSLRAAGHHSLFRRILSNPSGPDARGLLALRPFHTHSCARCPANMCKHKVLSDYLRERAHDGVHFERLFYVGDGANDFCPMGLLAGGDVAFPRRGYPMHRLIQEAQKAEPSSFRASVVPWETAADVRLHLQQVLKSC
The experiment in a line: Inhibition of PHOSPHO1 assessed as inorganic phosphate release. The note with it: concentration not given here.

In series [8] the target is Intestinal-type alkaline phosphatase (Homo sapiens, UniProt P09923). The experiment in a line: Inhibition of IAP by luminescent assay.
Series [9] can be described thus: Cmax in rat at 4.13 mg/kg, sc. The note with it: in vivo. Set-up: dose 4.13 mg/kg, route subcutaneous. Format: ADME, organism-based. Summed up:
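Rats dosed subcutaneously with 400 microliters of a […] solution (4.13 mg/kg) in 50% DMSO in normal saline. Blood drawn and frozen immediately, plasma kept at -20 °C. Compound quantified by LC-MS/MS (electrospray, C18 reverse-phase, water-acetonitrile gradient) against a 7-point calibration curve built from peak areas of serial dilutions.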

Intestinal-type alkaline phosphatase, sequence (P09923 whole entry): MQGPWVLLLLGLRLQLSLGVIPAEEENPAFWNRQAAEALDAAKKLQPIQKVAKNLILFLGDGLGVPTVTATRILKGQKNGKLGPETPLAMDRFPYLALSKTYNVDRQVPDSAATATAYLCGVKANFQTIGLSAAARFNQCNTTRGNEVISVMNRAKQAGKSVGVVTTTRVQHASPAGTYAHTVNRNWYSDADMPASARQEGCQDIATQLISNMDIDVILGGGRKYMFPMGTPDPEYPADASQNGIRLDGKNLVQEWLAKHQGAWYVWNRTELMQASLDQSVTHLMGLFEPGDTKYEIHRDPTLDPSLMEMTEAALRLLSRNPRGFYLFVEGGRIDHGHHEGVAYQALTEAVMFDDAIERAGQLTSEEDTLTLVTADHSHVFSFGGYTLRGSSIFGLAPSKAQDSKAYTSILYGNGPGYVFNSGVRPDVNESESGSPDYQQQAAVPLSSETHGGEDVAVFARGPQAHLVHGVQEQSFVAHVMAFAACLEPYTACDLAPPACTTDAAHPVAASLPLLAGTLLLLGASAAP

Molecule `COc1ccc(OC)c(S(=O)(=O)Nc2ccc3ccccc3c2)c1` returned an IC50 in series [1] greater than 10000 nM.

In series [1], `COc1cc(S(=O)(=O)Nc2cccnc2)c(OC)cc1Br` had an IC50 of 1550 nM.

For the molecule `COc1cc([N+](=O)[O-])ccc1S(=O)(=O)Nc1cccnc1`, the IC50 in series [1] was determined as 3160 nM. The molecule further displayed a permeability in [2] of 51%. The remaining at 0.5 h in series [3] was 68%; in [4] it was 99%. Also, in [5], the kinetic solubility is 1.1 µg/mL (≈ 3.56 µM).

`COc1ccc(OC)c(S(=O)(=O)Nc2ccc3ncccc3c2)c1` returned an IC50 in series [1] greater than 10000 nM.

In turn, `COc1cc([N+](=O)[O-])ccc1S(=O)(=O)Nc1cnc2ccccc2c1` returned an IC50 in series [1] of 740 nM. In series [2], this molecule returned a permeability of 11%. The remaining at 0.5 h came out at 56% in series [3] and 96% in [4]. In series [5], the solubility (kinetic) turned out to be 178 µg/mL (≈ 495 µM).

For `COc1cc(C)c(Cl)cc1S(=O)(=O)Nc1cccnc1`, in series [1], the IC50 was found to be 510 nM.

In the case of `COc1ccc(OC)c(CNc2cnc3ccccc3c2)c1`, the IC50 in series [1] is greater than 10000 nM.

In the case of `COc1ccc(F)cc1S(=O)(=O)Nc1cccnc1`, in series [1], it took 1290 nM to reach half-maximal inhibition (IC50).

Regarding `COc1cc(C)c(C)cc1S(=O)(=O)Nc1cccnc1`, in series [1], the IC50 stood at 1680 nM.

Turning to `CCOc1cc(C)c(Cl)cc1S(=O)(=O)Nc1cccnc1`, in series [1], the IC50 was 690 nM.

`COc1cc(S(=O)(=O)Nc2cccnc2)c(OC)cc1Cl` showed an IC50 in [1] of 1130 nM.

For the molecule `COc1cc(S(=O)(=O)Nc2cccnc2)c(OC)cc1C`, inhibition in series [1] was half-maximal at 1490 nM (IC50).

For `CCOc1ccc(C)cc1S(=O)(=O)Nc1cccnc1`, the IC50 in [1] was 1130 nM.

Regarding `COc1ccc(Br)cc1S(=O)(=O)Nc1cnc2ccccc2c1`, in series [2], the permeability stood at 54%. Moreover, the remaining at 0.5 h in [3] came out at 49%; in series [4], 66%. The same molecule yielded a kinetic solubility in [5] of 37.9 µg/mL (≈ 96.4 µM).

In the case of `COc1cccc(S(=O)(=O)Nc2cnc3ccccc3c2)c1`, the IC50 in series [1] is greater than 10000 nM.

Turning to `CCOc1ccc(Cl)cc1S(=O)(=O)Nc1cccnc1`, in [1], the IC50 is 540 nM.

In the case of `COc1ccc(OC)c(S(=O)(=O)Nc2cnc3ccccc3c2)c1`, the inhibition in series [6] was less than 9.5%; in [7], less than 7.4%. Moreover, in [2], the permeability amounted to 58%. Further, the remaining at 0.5 h came to 78% in series [3] and 97% in [4]. In [8], this molecule yielded an IC50 greater than 100000 nM. This molecule came in with a Cmax in series [9] of 1500 ng/mL. In series [5], this molecule returned a kinetic solubility of 138 µg/mL (≈ 401 µM).

`COc1ccc(C)cc1S(=O)(=O)Nc1cnc2ccccc2c1`: in series [1], 650 nM corresponded to half-maximal inhibition (IC50). The molecule further yielded a permeability in series [2] of 7%. Moreover, the remaining at 0.5 h in [3] came to 48%; in series [4] it was 91%. Besides, the solubility (kinetic) in series [5] is 71.6 µg/mL (≈ 218 µM).

`COc1ccc(C)cc1S(=O)(=O)Nc1cccnc1`: 1850 nM corresponded to half-maximal inhibition in [1] (IC50). This molecule yielded a permeability in series [2] of 83%. The remaining at 0.5 h in series [3] turned out to be 39%; in series [4], 98%. Further, the solubility (kinetic) in series [5] worked out at 28.5 µg/mL (≈ 102 µM).

In the case of `COc1ccc(OC)c(S(=O)(=O)Nc2cccnc2)c1`, half-maximal inhibition in series [1] (IC50) was put at 1060 nM.

Turning to `COc1ccc(OC)c(NS(=O)(=O)c2cnc3ccccc3c2)c1`, the IC50 in series [1] was greater than 10000 nM.
